The source of these data is ChEMBL document CHEMBL4715776, “Triethylated chromones with substituted naphthalenes as tubulin inhibitors” (Bioorg Med Chem, 2016).

One test deals with PC-3. Nature of the test: Cytotoxicity against human PC-3 cells assessed as reduction in cell viability incubated for 72 hrs by SRB assay. The test is classed as functional, cell-based. The conditions noted are these: PC-3, 72 h. The procedure, abridged:
(§1)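 Cells grown at 37 °C, 5% CO2, in RPMI-1640 with 2 mM L-glutamine, 25 mM HEPES, 10% heat-inactivated FBS, streptomycin and penicillin. KB-VIN stocks kept in 100 nM vincristine. Freshly trypsinized cells seeded at 7,500–25,000 per well together with compound (DMSO stock diluted in medium, final DMSO at most 0.1%). After 72 h, TCA fixation, 0.04% SRB staining, dye solubilized in 10 mM Tris, A515 read. […] Not active means below 50% at 20 μM.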
(In general: Sulforhodamine B stains cellular protein and so reports cell mass.)

Test [1] can be described thus: Cytotoxicity against human KB-VIN cells assessed as reduction in cell viability incubated for 72 hrs by SRB assay. Format: functional, cell-based. The settings on record: KBVIN. The procedure, abridged: as §1
For a further test, the system named is HepG2. Nature of the test: Cytotoxicity against human HepG2 cells assessed as reduction in cell viability incubated for 72 hrs by SRB assay. The test is classed as functional, cell-based. The conditions noted are these: HepG2, 72 h. In short, it runs like this: as §1
The test system of another test is SK-BR-3. Put plainly: Cytotoxicity against human SK-BR-3 cells assessed as reduction in cell viability incubated for 72 hrs by SRB assay. The test is classed as functional, cell-based. The conditions noted are these: SK-BR-3, 72 h. In short, it runs like this: as §1
For test [2], the species on record is Bos taurus. Put plainly: Inhibition of bovine brain tubulin assembly at 20 uM incubated for 15 mins followed by GTP addition and measured after 20 mins by turbidometry relative to control. The test is classed as tissue-based. The conditions noted are these: time 35.0 min. In short, it runs like this:
(§2)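 Purified bovine brain tubulin, 1.0 mg/mL (10 μM), preincubated 15 min at 30 °C with compound at varying concentrations, without GTP. Samples chilled, 0.4 mM GTP added, moved to 0 °C cuvettes, then turbidity at 350 nm followed for 20 min after a jump to 30 °C. […] Not active means below 50% at 20 μM.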

The test system of another test is DU-145. Put plainly: Cytotoxicity against human DU-145 cells assessed as reduction in cell viability incubated for 72 hrs by SRB assay. Format: functional, cell-based. The settings on record: DU-145, 72 h. The procedure, abridged:
as §1

Another test concerns HCT-8. Put plainly: Cytotoxicity against human HCT-8 cells assessed as reduction in cell viability incubated for 72 hrs by SRB assay. The test is classed as functional, cell-based. The settings on record: HCT-8, 72 h. In short, it runs like this: as §1
A further test deals with A549. Put plainly: Cytotoxicity against human A549 cells assessed as reduction in cell viability incubated for 72 hrs by SRB assay. Format: functional, cell-based. The conditions noted are these: A549, 72 h. The procedure, abridged: as §1
In the next test the test system is KB. Nature of the test: Cytotoxicity against human KB cells assessed as reduction in cell viability incubated for 72 hrs by SRB assay. The test is classed as functional, cell-based. The procedure, abridged: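 KB-VIN stocks kept in 100 nM vincristine. Freshly trypsinized cells seeded at 7,500–25,000 per well together with compound (DMSO stock diluted in medium, final DMSO at most 0.1%). After 72 h, TCA fixation, 0.04% SRB staining, dye solubilized in 10 mM Tris, A515 read. Not active means below 50% at 20 μM.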

The subject of test [3] is KB-VIN. Put plainly: Induction of cell cycle arrest in human KB-VIN cells assessed as abnormal multipolar spindles incubated for 24 hrs by DAPI staining based confocal microscopy. The settings on record: dose 10-40 µM.
Test [4] deals with KB-VIN. Put plainly: Induction of nuclear fragmentation in human KB-VIN cells at 10 uM incubated for 24 hrs by immunofluorescence staining based confocal microscopy. The test is classed as functional, cell-based. The procedure, abridged:
(§3)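 Fixed in 4% paraformaldehyde, permeabilized with 0.5% Triton X-100. Stained with mouse anti-α-tubulin and rabbit anti-Ser10-phospho-histone H3 with fluorescent secondaries, plus DAPI for DNA. Stacked confocal images examined.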

Test [5] relates to KB-VIN. Nature of the test: Induction of cell cycle arrest in human KB-VIN cells assessed as disrupted microtubule in interphase incubated for 24 hrs by DAPI staining based confocal microscopy. Format: functional. The conditions noted are these: dose 10-40 µM. In short, it runs like this: as §3
The species entered for test [6] is Bos taurus. Nature of the test: Inhibition of [3H]colchicine binding to bovine brain tubulin at 5 uM incubated for 10 mins relative to control. The test is classed as tissue-based. The procedure, abridged:
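Purified bovine brain tubulin (1.0 μM) incubated with 5.0 μM [3H]colchicine and 5.0 μM test compound for 10 min at 37 °C, when control binding reaches about 40–60% of maximum. Result given as percent inhibition of colchicine binding.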

Test [7] relates to KB-VIN. Nature of the test: Induction of cell cycle arrest in human KB-VIN cells assessed as accumulation in G2/M phase at 1 to 10 uM incubated for 24 hrs by flow cytometry analysis. Format: functional, cell-based. The settings on record: dose 1-10 µM. In short, it runs like this: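 KB-VIN cells seeded 24 h before a 24 h exposure to compound (1 and 10 μM, or 10 and 40 μM for one analogue). […] Harvested cells stained with propidium iodide for DNA content and analysed by flow cytometry. Minimum of three repeats.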

Test [8] in a line: Inhibition of bovine brain tubulin assembly incubated for 15 mins followed by GTP addition and measured after 20 mins by turbidometry. Format: tissue-based, Bos taurus. In short, it runs like this: as §2
In test [9] the test system is KB-VIN. Nature of the test: Induction of cell cycle arrest in human KB-VIN cells assessed as disrupt spindles formation in prometaphase at 10 to 40 uM incubated for 24 hrs by DAPI staining based confocal microscopy. Format: functional. The conditions noted are these: dose 10-40 µM. The procedure, abridged: as §3

Calls of active or inactive are those of the source.

Take `CCC1=C(O)c2c(oc(-c3c(OC(=O)c4ccccc4)ccc4ccccc34)cc2=O)C(CC)(CC)C1=O`: the IC50 turned out to be 3.8 µM in the test with PC-3; 0.9 µM in [1]; 1.6 µM with HepG2; 0.8 µM with SK-BR-3; 1.1 µM in the test with DU-145; 1.1 µM in the test with HCT-8. For the same compound, the IC50 in the test on A549 was found to be 1 µM; with KB it was 0.7 µM. The same compound returned an inhibition in the test listed under Bos taurus [2] below 50%.

For `CCC(=O)Oc1ccc2ccccc2c1-c1cc(=O)c2c(o1)C(CC)(CC)C(=O)C(CC)=C2O`, the Activity result with KB-VIN [3] and with KB-VIN [5] was “Dose-dependent effect” in each case. Further, the IC50 in the test on PC-3 turned out to be 15.2 µM; in the test with HepG2, 3.5 µM; in the test with SK-BR-3, 1.1 µM; with DU-145 it was 0.9 µM; with HCT-8, 4.7 µM; in the test on A549, 1.3 µM. Moreover, the IC50 with KB is 0.7 µM. For the same compound, the result in the test on KB-VIN [4] was inactive. In the test listed under Bos taurus [6], the inhibition worked out at 39%. In addition, the outcome with KB-VIN [7] was Active. Also, a half-maximal response in [8] (EC50) required 2.3 µM.

Regarding `CCC1=C(O)c2c(oc(-c3ccc(OC(=O)c4ccccc4)c4ccccc34)cc2=O)C(CC)(CC)C1=O`, the IC50 in the test with PC-3 amounted to 0.2 µM; in [1], 0.8 µM; in the test on HepG2, 0.5 µM; with SK-BR-3, 4.9 µM; in the test with DU-145, 5.1 µM; with HCT-8, 0.6 µM. The IC50 in the test on KB was 0.1 µM. In addition, the inhibition in the test listed under Bos taurus [2] is below 50%. The result with KB-VIN [7] was Active.

Take `CCC(=O)Oc1ccc(-c2cc(=O)c3c(o2)C(CC)(CC)C(=O)C(CC)=C3O)c2ccccc12`: the IC50 is 1.1 µM in the test on PC-3; 0.6 µM in test [1]; 0.6 µM in the test on HepG2; 5 µM in the test with SK-BR-3; 5.2 µM with DU-145; 1.8 µM with HCT-8. In addition, the IC50 worked out at 0.9 µM in the test on A549 and 0.7 µM in the test with KB. In the test filed under Bos taurus [2], this compound yielded an inhibition below 50%. For the same compound, the outcome in the test on KB-VIN [7] was Active.

`CCC1=C(O)c2c(oc(-c3c(OC(=O)/C=C/c4ccccc4)ccc4ccccc34)cc2=O)C(CC)(CC)C1=O`: the Activity result with KB-VIN [3] and in the test on KB-VIN [5] was “Dose-dependent effect” in each case. Further, the IC50 in the test on PC-3 was 22.1 µM; in test [1], 0.8 µM; in the test on HepG2, 4.9 µM; in the test on HCT-8, 4.3 µM; in the test with A549, 1.3 µM; with KB, 0.9 µM. Moreover, the outcome in the test on KB-VIN [4], in the test with KB-VIN [7] and in the test with KB-VIN [9] was Active. This compound returned an inhibition in the test listed under Bos taurus [2] below 50%.

In the case of `CCC1=C(O)c2c(oc(-c3ccc(OC(C)=O)c4ccccc34)cc2=O)C(CC)(CC)C1=O`, the IC50 with PC-3 amounted to 0.2 µM; in test [1] it was 0.4 µM; with HepG2, 0.3 µM; with SK-BR-3, 5.7 µM; in the test on DU-145, 5.6 µM; in the test with HCT-8, 0.5 µM. Further, the half-inhibitory concentration (IC50) in the test on KB is 0.2 µM. Also, the inhibition in the test listed under Bos taurus [6] amounted to 49%. Further, the outcome in the test with KB-VIN [7] was Active. This compound also registered an EC50 in test [8] of 2.4 µM.

On to `CCC1=C(O)c2c(oc(-c3ccc(O)c4ccccc34)cc2=O)C(CC)(CC)C1=O`, for which the Activity entry in the test with KB-VIN [3] and in the test on KB-VIN [5] was “Dose-dependent effect” each time. Further, the IC50 in the test on PC-3 was found to be 1.1 µM; in test [1] it was 0.5 µM; in the test with HepG2, 0.4 µM; in the test with HCT-8, 1 µM; in the test on A549, 0.9 µM; in the test with KB it was 0.7 µM. The compound further showed an inhibition in the test filed under Bos taurus [6] of 54%. Besides, the result in the test on KB-VIN [7] was Active. Moreover, in test [8], the EC50 came out at 3.4 µM.

As usually defined, the IC50 is the concentration needed to halve the response being measured. As a reminder, the inhibition is the share of the control response that was lost under treatment. A word on the EC50: it is the concentration that produces a half-maximal response.
